ChEMBL document CHEMBL2413013, “Triplex-forming ability of oligonucleotides containing 1-aryl-1,2,3-triazole nucleobases linked via a two atom-length spacer” (Bioorg Med Chem, 2013)

What was measured:
[1] = Binding affinity to hairpin double stranded DNA CG base pair in sodium cacodylate buffer at pH 6.8 assessed as triplex-forming ability measuring melting temperature after by UV melting experiment
Outline: (§1)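 TFO and hairpin dsDNA target, each strand at 1.89 μM final, in 10 mM sodium cacodylate (pH 6.8) with 100 mM KCl and 50 mM MgCl₂. Annealed in boiling water, then cooled slowly to 5 °C. Melting was followed at 260 nm from 5 to 90 °C at 0.5 °C/min. Tm was taken by the two-point average method, mean of three independent runs.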

[2] = Binding affinity to hairpin double stranded DNA GC base pair in sodium cacodylate buffer at pH 6.8 assessed as triplex-forming ability measuring melting temperature after by UV melting experiment; outline: as §1
[3] = Binding affinity to hairpin double stranded DNA TA base pair in sodium cacodylate buffer at pH 6.8 assessed as triplex-forming ability measuring melting temperature after by UV melting experiment; outline: as §1
[4] = Binding affinity to hairpin double stranded DNA AT base pair in sodium cacodylate buffer at pH 6.8 assessed as triplex-forming ability measuring melting temperature after by UV melting experiment; outline: as §1

Tm [1]: 24 °C | Tm [2]: 20 °C | Tm [3]: 22 °C | Tm [4]: 21 °C
SMILES: Cc1cn([C@H]2C[C@H](O[PH](OCCC#N)(OC[C@H]3O[C@@H](n4cc(C)c(=O)[nH]c4=O)C[C@@H]3O[PH](OCCC#N)(OC[C@H]3O[C@@H](n4cc(C)c(=O)[nH]c4=O)C[C@@H]3O[PH](OCCC#N)(OC[C@H]3O[C@@H](n4cc(C)c(=O)[nH]c4=O)C[C@@H]3O[PH](OCCC#N)(OC[C@H]3O[C@@H](n4cc(C)c(=O)[nH]c4=O)C[C@@H]3O[PH](OCCC#N)(OC(C)[C@H]3O[C@@H](n4ccc(N)nc4=O)C[C@@H]3O[PH](OCCC#N)(OC[C@H]3O[C@@H](n4cc(C)c(=O)[nH]c4=O)C[C@@H]3O[PH](OCCC#N)(OC[C@H]3O[C@@H](CCc4cn(-c5ccccc5)nn4)C[C@@H]3OP(=O)(O)OC[C@H]3O[C@@H](n4cc(C)c(=O)[nH]c4=O)C[C@@H]3O[PH](OCCC#N)(OC(C)[C@H]3O[C@@H](n4ccc(N)nc4=O)C[C@@H]3O[PH](OCCC#N)(OC[C@H]3O[C@@H](n4cc(C)c(=O)[nH]c4=O)C[C@@H]3O[PH](OCCC#N)(OC(C)[C@H]3O[C@@H](n4ccc(N)nc4=O)C[C@@H]3O[PH](OCCC#N)(OC[C@H]3O[C@@H](n4cc(C)c(=O)[nH]c4=O)C[C@@H]3O[PH](OCCC#N)(OC(C)[C@H]3O[C@@H](n4ccc(N)nc4=O)C[C@@H]3O[PH](OCCC#N)(OC[C@H]3O[C@@H](n4cc(C)c(=O)[nH]c4=O)C[C@@H]3O)N(C(C)C)C(C)C)N(C(C)C)C(C)C)N(C(C)C)C(C)C)N(C(C)C)C(C)C)N(C(C)C)C(C)C)N(C(C)C)C(C)C)N(C(C)C)C(C)C)N(C(C)C)C(C)C)N(C(C)C)C(C)C)N(C(C)C)C(C)C)N(C(C)C)C(C)C)N(C(C)C)C(C)C)N(C(C)C)C(C)C)[C@@H](CO)O2)c(=O)[nH]c1=O (some centres undefined)
